Reference: ChEMBL document CHEMBL3232956, “Solid-supported synthesis, molecular modeling, and biological activity of long-chain arylpiperazine derivatives with cyclic amino acid amide fragments as 5-HT(7) and 5-HT(1A) receptor ligands” (Eur J Med Chem, 2014)

Assays:
Assay type in all cases: cell-based
HEK293 [1] = test: Selectivity ratio of Ki for human 5-HT7 receptor expressed in HEK293 cells to Ki for human 5-HT1A receptor expressed in HEK293 cells
In short: (§1)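 Ratios computed from Ki values from radioligand displacement in HEK293 membranes stably expressing human receptors: [3H]-8-OH-DPAT for 5-HT1A (1 h, room temperature) and [3H]-5-CT for 5-HT7b (1 h, 37 °C), filtration read-out. Each compound in triplicate at 7-8 concentrations (10^-11–10^-4 M); Ki by Cheng-Prusoff.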

HEK293 [2] = test: Selectivity ratio of Ki for human 5-HT1A receptor expressed in HEK293 cells to Ki for human 5-HT7 receptor expressed in HEK293 cells; in short: as §1
[3] = target: T1, 5-hydroxytryptamine receptor 1A (Homo sapiens, UniProt P08908); test: Displacement of [3H]-8-OH-DPAT from human 5-HT1A receptor expressed in HEK293 cells after 1 hr by beta-counting
T1 sequence (P08908 whole entry): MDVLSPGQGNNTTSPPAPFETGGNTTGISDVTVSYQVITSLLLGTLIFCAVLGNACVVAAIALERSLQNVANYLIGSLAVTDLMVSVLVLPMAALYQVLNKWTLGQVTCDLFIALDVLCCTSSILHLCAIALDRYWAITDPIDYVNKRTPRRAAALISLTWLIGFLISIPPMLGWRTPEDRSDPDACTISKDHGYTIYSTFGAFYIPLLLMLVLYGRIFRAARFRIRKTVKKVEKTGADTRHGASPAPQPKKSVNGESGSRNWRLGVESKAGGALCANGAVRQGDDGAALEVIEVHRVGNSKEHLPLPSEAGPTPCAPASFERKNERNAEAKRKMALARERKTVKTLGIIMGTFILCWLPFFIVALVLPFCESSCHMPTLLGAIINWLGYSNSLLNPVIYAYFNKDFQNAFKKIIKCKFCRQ
In short: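 Human 5-HT1A receptor stably expressed in HEK293 cells; pellet homogenized in 20 vol buffer (50 mM Tris-HCl, 0.1 mM EDTA, 4 mM MgCl2, 0.1% ascorbate, pargyline), spun twice 35,000 g 20 min 4 °C, 15 min 37 °C between spins. Displacement of [3H]-8-OH-DPAT (187 Ci/mmol), 1 h room temperature; filtration, filter-bound radioactivity. Triplicate at 7-8 concentrations (10^-11–10^-4 M); Ki via Cheng-Prusoff.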

[4] = target: 5-hydroxytryptamine receptor 7 (Homo sapiens, UniProt P34969); test: Displacement of [3H]-5-CT from human 5-HT7 receptor expressed in HEK293 cells after 1 hr by beta-counting
Sequence of 5-hydroxytryptamine receptor 7 (P34969 whole entry): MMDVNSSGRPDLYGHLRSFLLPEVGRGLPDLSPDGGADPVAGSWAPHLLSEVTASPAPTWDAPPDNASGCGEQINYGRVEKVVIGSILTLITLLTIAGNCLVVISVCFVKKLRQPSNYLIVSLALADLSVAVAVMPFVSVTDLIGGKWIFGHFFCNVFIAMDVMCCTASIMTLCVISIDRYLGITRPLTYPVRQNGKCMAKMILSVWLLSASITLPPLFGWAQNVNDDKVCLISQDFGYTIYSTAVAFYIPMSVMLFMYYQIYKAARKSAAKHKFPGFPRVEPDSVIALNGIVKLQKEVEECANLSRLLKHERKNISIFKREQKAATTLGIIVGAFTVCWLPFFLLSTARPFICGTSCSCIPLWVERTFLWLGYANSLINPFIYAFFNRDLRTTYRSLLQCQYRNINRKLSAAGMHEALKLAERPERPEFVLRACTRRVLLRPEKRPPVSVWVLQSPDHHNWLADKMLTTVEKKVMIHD

| Ki [3] [nM] | Ki [4] [nM] | SMILES | Ratio Ki (HEK293 [1]) | Ratio Ki (HEK293 [2]) |
| --- | --- | --- | --- | --- |
| 16 | 95 | NC(=O)[C@@H]1Cc2ccccc2CN1C(=O)CCCCCN1CCN(c2cccc(Cl)c2Cl)CC1 | 6 | < 1 |
| 23 | 495 | CSc1ccccc1N1CCN(CCCCCCC(=O)N2CCC[C@H]2C(N)=O)CC1 | 21 | < 1 |
| 14 | 153 | CSc1ccccc1N1CCN(CCCCCC(=O)N2CCC[C@H]2C(N)=O)CC1 | 11 | < 1 |
| 313 | 567 | CSc1ccccc1N1CCN(Cc2ccc(C(=O)N3CCC[C@H]3C(N)=O)cc2)CC1 | 2 | < 1 |
| 18 | 51 | CSc1ccccc1N1CCN(CCCCC(=O)N2Cc3ccccc3C[C@H]2C(N)=O)CC1 | 3 | < 1 |
| 1910 | 295 | NC(=O)[C@@H]1Cc2ccccc2CN1C(=O)CCCCN1CCN(c2ccc(F)cc2)CC1 | < 1 | 6 |
| 643 | 107 | NC(=O)[C@@H]1Cc2ccccc2CN1C(=O)CCCCCN1CCN(c2ccc(F)cc2)CC1 | < 1 | 6 |
| 83 | 113 | NC(=O)[C@@H]1CCCN1C(=O)CCCCN1CCN(c2cccc(Cl)c2Cl)CC1 | < 1 | < 1 |
| 230 | 22 | NC(=O)[C@@H]1Cc2ccccc2CN1C(=O)CCCCCN1CCN(c2noc3ccccc23)CC1 | < 1 | 10 |
| 77 | 579 | COc1ccccc1N1CCN(Cc2ccc(C(=O)N3Cc4ccccc4C[C@H]3C(N)=O)cc2)CC1 | 7 | < 1 |
| 38 | 478 | NC(=O)[C@@H]1CCCN1C(=O)CCCCCN1CCN(c2cccc(Cl)c2)CC1 | 13 | < 1 |
| 212 | 1200 | NC(=O)[C@@H]1Cc2ccccc2CN1C(=O)c1ccc(CN2CCN(c3cccc(Cl)c3Cl)CC2)cc1 | 6 | < 1 |
| 4 | 179 | NC(=O)[C@@H]1CCCN1C(=O)CCCCCN1CCN(c2cccc(Cl)c2Cl)CC1 | 45 | < 1 |
| 122 | 101 | NC(=O)[C@@H]1CCCN1C(=O)CCCCCCN1CCN(c2noc3ccccc23)CC1 | < 1 | 1 |
| 6310 | 4150 | COc1ccccc1N1CCN(Cc2ccc(C(=O)N3CCC[C@H]3C(N)=O)cc2)CC1 | < 1 | 2 |
|  | 0.22 | CSc1ccccc1N1CCN(CCCCCC(=O)NC2CCCc3ccccc32)CC1 (stereo unspecified) |  |  |
| 12 | 302 | COc1ccccc1N1CCN(CCCCCC(=O)N2Cc3ccccc3C[C@H]2C(N)=O)CC1 | 25 | < 1 |
| 141 | 3130 | NC(=O)[C@@H]1CCCN1C(=O)CCCCCN1CCN(c2ccccc2F)CC1 | 22 | < 1 |

Further lines, the compound ahead of its results:

| SMILES | Ki [3] [nM] | Ki [4] [nM] | Ratio Ki (HEK293 [1]) | Ratio Ki (HEK293 [2]) |
| --- | --- | --- | --- | --- |
| NC(=O)[C@@H]1Cc2ccccc2CN1C(=O)CCCCCN1CCN(c2cccc(Cl)c2)CC1 | 499 | 725 | 1 | < 1 |
| NC(=O)[C@@H]1CCCN1C(=O)CCCCCN1CCN(c2ccccc2Cl)CC1 | 232 | 1310 | 6 | < 1 |
| NC(=O)[C@@H]1CCCN1C(=O)CCCCCN1CCN(c2ccc(F)cc2)CC1 | 573 | 1190 | 2 | < 1 |
| NC(=O)[C@@H]1Cc2ccccc2CN1C(=O)CCCCCCN1CCN(c2noc3ccccc23)CC1 | 89 | 28 | < 1 | 3 |
| NC(=O)[C@@H]1Cc2ccccc2CN1C(=O)CCCCCN1CCN(c2ccccc2O)CC1 | 72 | 476 | 7 | < 1 |
| CSc1ccccc1N1CCN(CCCCCC(=O)N2Cc3ccccc3C[C@H]2C(N)=O)CC1 | < 1 | 78 | > 78 | < 1 |
| COc1ccccc1N1CCN(CCCCCC(=O)N2CCC[C@H]2C(N)=O)CC1 | 44 | 1200 | 27 | < 1 |
| NC(=O)[C@@H]1CCCN1C(=O)CCCCN1CCN(c2ccccc2O)CC1 | 52 | 1870 | 36 | < 1 |
| CSc1ccccc1N1CCN(CCCCCCC(=O)N2Cc3ccccc3C[C@H]2C(N)=O)CC1 | 2 | 111 | 55 | < 1 |
| CSc1ccccc1N1CCN(Cc2ccc(C(=O)N3Cc4ccccc4C[C@H]3C(N)=O)cc2)CC1 | 122 | 148 | 1 | < 1 |
| NC(=O)[C@@H]1Cc2ccccc2CN1C(=O)CCCCN1CCN(c2ccc(Cl)cc2)CC1 | 211 | 223 | 1 | < 1 |
| NC(=O)[C@@H]1Cc2ccccc2CN1C(=O)CCCCCN1CCN(c2ccccc2Cl)CC1 | 236 | 393 | 2 | < 1 |
| NC(=O)[C@@H]1CCCN1C(=O)CCCCCN1CCN(c2noc3ccccc23)CC1 | 214 | 50 | < 1 | 4 |
| NC(=O)[C@@H]1Cc2ccccc2CN1C(=O)CCCCN1CCN(c2noc3ccccc23)CC1 | 377 | 18 | < 1 | 21 |
| COc1ccccc1N1CCN(CCCCC(=O)N2Cc3ccccc3C[C@H]2C(N)=O)CC1 | 107 | 551 | 5 | < 1 |
| COc1ccccc1N1CCN(CCCCC(=O)N2CCC[C@H]2C(N)=O)CC1 | 214 | 634 | 3 | < 1 |
| CSc1ccccc1N1CCN(CCCCC(=O)N2CCC[C@H]2C(N)=O)CC1 | 47 | 163 | 3 | < 1 |
| NC(=O)[C@@H]1CCCN1C(=O)CCCCN1CCN(c2noc3ccccc23)CC1 | 2910 | 108 | < 1 | 27 |
